Results taken from ChEMBL document CHEMBL1158163, “A re-examination of the difluoromethylenesulfonic acid group as a phosphotyrosine mimic for PTP1B inhibition” (Bioorg Med Chem, 2008).
Starred links: 1 amine or outer side, 2 acyl side, 3 side chain; linkers in the order of their positions; H or OH if unused. Non-standard residues stand in square brackets, D forms with d. Residues, ends and D or L forms follow the SMILES beside them. X1 = O=C([C@@H](Cc1cccc(C(F)(F)S(=O)(=O)O)c1)N[*:1])[*:2]; X3 = O=C([C@@H](Cc1cccc(C(F)(F)P(=O)(O)O)c1)N[*:1])[*:2]; X2 = O=C([C@@H](Cc1cccc(CS(=O)(=O)O)c1)N[*:1])[*:2]

Target: T1, Tyrosine-protein phosphatase non-receptor type 1 (Homo sapiens, UniProt P18031)
T1 sequence (P18031 whole entry): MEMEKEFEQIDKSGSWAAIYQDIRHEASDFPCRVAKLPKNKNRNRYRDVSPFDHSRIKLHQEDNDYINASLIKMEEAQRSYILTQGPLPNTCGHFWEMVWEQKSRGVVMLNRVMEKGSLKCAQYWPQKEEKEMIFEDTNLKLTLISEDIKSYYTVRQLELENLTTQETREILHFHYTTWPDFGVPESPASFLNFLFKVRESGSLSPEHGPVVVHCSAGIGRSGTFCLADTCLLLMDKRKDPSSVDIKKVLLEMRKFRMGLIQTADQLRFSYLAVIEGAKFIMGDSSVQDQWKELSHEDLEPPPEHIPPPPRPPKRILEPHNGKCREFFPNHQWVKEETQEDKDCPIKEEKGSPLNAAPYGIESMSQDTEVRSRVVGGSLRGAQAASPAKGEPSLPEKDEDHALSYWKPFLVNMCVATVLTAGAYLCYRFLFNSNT
Test: Inhibition of human PTP1B expressed in Escherichia coli BL21(DE3) cells
Summary of the method: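 IC50 assay at 25 °C in 50 mM Bis–Tris HCl pH 6.3 with 2% glycerol, 0.1% Triton X-100, 4% DMSO, 4.5 mM DTT, 1.8 mM EDTA (final). DiFMUP substrate at Km (5 µM). Reaction started by adding PTP1B. DiFMU fluorescence (ex 360/em 460 nm) followed for 10 min. Initial rates Vi/Vo fitted semi-log to Vi = Vo/[1+([I]/IC50)^S]+B.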

| IC50 [µM] | Ki [µM] | Structure (SMILES) |
| --- | --- | --- |
| 0.006 | – | NS(=O)(=O)c1cc(-c2ccc(CSCc3ccc(C(F)(F)P(=O)(O)O)c(Br)c3)cc2)ccc1Br |
| 13 | 10.6 | NS(=O)(=O)c1cc(-c2ccc(CSCc3ccc(C(F)(F)S(=O)(=O)O)c(Br)c3)cc2)ccc1Br |
| 19 | 10.3 | NS(=O)(=O)c1cc(-c2ccc(CSCc3ccc(CS(=O)(=O)O)c(Br)c3)cc2)ccc1Br |
| 0.03 | 0.024 | NS(=O)(=O)C(F)(F)c1cc(-c2ccc(CSCc3ccc(C(F)(F)P(=O)(O)O)c(Br)c3)cc2)ccc1Br |
| 6 | 3.3 | NS(=O)(=O)C(F)(F)c1cc(-c2ccc(CSCc3ccc(C(F)(F)S(=O)(=O)O)c(Br)c3)cc2)ccc1Br |
| 10 | – | CC(C)C[C@H](NC(=O)[C@@H](Cc1cccc(C(F)(F)S(=O)(=O)O)c1)NC(=O)[C@H](CCC(=O)O)NC(=O)[C@H](CC(=O)O)NC(=O)[C@H](C)NC(=O)[C@@H](N)CC(=O)O)C(N)=O (H-DADE[X1]L-NH2) |
| 44 | – | CC(C)C[C@H](NC(=O)[C@@H](Cc1cccc(CS(=O)(=O)O)c1)NC(=O)[C@H](CCC(=O)O)NC(=O)[C@H](CC(=O)O)NC(=O)[C@H](C)NC(=O)[C@@H](N)CC(=O)O)C(N)=O (H-DADE[X2]L-NH2) |

| Structure (SMILES) | IC50 [µM] | Ki [µM] |
| --- | --- | --- |
| O=P(O)(O)C(F)(F)c1ccc2ccccc2c1 | 35 | – |
| CC(C)C[C@H](NC(=O)[C@@H](Cc1cccc(C(F)(F)P(=O)(O)O)c1)NC(=O)[C@H](CCC(=O)O)NC(=O)[C@H](CC(=O)O)NC(=O)[C@H](C)NC(=O)[C@@H](N)CC(=O)O)C(N)=O (H-DADE[X3]L-NH2) | – | 0.024 |
